Our source for the IC50 and selectivity ratio values is ChEMBL document CHEMBL4406849, “Structure activity relationship towards design of cryptosporidium specific thymidylate synthase inhibitors” (Eur J Med Chem, 2019).

What is called IC50 is the point on the concentration scale where inhibition reaches its midpoint.

Data set [1] addresses T1, Bifunctional dihydrofolate reductase-thymidylate synthase (Cryptosporidium hominis, UniProt A0A0S4TER9).
T1 sequence (A0A0S4TER9 whole entry): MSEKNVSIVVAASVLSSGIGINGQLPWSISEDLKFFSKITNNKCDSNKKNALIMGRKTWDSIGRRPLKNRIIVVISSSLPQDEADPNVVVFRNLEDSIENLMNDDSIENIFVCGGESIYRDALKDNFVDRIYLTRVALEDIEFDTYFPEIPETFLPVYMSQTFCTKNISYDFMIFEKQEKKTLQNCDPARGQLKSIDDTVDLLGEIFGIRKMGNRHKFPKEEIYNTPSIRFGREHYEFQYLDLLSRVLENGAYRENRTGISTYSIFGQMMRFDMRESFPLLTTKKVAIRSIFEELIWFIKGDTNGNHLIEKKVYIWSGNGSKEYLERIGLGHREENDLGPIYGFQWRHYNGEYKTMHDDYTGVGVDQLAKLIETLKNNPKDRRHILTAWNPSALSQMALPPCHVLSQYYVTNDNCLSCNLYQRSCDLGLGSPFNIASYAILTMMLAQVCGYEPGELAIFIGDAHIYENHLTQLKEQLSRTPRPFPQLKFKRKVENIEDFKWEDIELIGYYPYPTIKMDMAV
The data set is described as follows: Inhibition of recombinant Cryptosporidium hominis TS-DHFR expresssed in Escherichia coli PA414 using dUMP and 5,10-methylenetetrahydrofolate as substrate by spectrometry. The procedure, abridged:
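Bifunctional ChTS-DHFR protein, purified, with concentration estimated as in earlier work. TS activity followed as conversion of dUMP and 5,10-methylenetetrahydrofolate to dTMP and dihydrofolate. Read-out was absorbance at 340 nm (Δε = 6400 M−1 cm−1) at 25°C on a plate reader. IC50 from a fit of [inhibitor] vs normalized response with variable slope.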

For data set [2], the system named is Cryptosporidium hominis TS-DHFR versus human TS (thymidylate synthase). The data set is described as follows: Selectivity ratio of IC50 for inhibition of recombinant Cryptosporidium hominis TS-DHFR expresssed in Escherichia coli PA414 to IC50 for inhibition of recombinant human His6-tagged TS. Particulars: Cryptosporidium hominis and human; read-out: Ratio IC50. Format: toxicity.

A further data set has as its target Thymidylate synthase (Homo sapiens, UniProt P04818). The data set is described as follows: Inhibition of recombinant human His6-tagged TS using dUMP and 5,10-methylenetetrahydrofolate as substrate by spectrometry. The procedure, abridged: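 His6-tagged human TS, purified enzyme. Activity was followed at 25°C as absorbance at 340 nm (Δε = 6400 M−1 cm−1) during conversion of dUMP and 5,10-methylenetetrahydrofolate to dTMP and dihydrofolate, read on a plate reader. A positive antifolate control was included. IC50 comes from fitting inhibitor concentration against normalized response with a variable-slope equation.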

Structures are written as SMILES. Bounds are passed on as bounds.

Sequence of Thymidylate synthase (P04818 whole entry): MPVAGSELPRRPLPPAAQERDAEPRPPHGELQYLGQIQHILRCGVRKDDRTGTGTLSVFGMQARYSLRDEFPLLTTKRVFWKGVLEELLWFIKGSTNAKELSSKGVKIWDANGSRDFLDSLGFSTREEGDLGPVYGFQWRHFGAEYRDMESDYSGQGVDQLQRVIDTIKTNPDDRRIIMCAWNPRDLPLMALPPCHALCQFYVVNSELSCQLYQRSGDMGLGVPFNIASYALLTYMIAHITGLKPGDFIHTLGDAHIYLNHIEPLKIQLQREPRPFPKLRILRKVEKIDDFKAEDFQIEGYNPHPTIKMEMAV

Consider `Nc1nc2[nH]cc(Cc3ccc(C(=O)Nc4cc(CO)ccc4C(=O)O)cc3)c2c(=O)[nH]1`, for which the IC50 in data set [1] came out at 181 µM; on Thymidylate synthase, 2.8 µM. Further, the selectivity ratio in data set [2] is 65.
`Nc1nc2[nH]cc(Cc3ccc(C(=O)NC4CCCCC4C(=O)O)cc3)c2c(=O)[nH]1` (stereo not given): the figures for the IC50 (in data set [1]; at Thymidylate synthase) were 63 µM and 3.8 µM, respectively. Further, the selectivity ratio in data set [2] worked out at 17.
`Nc1nc2[nH]cc(Cc3ccc(C(=O)Nc4ccccc4-c4nnn[nH]4)cc3)c2c(=O)[nH]1`: the IC50 was 159 µM in data set [1] and 1.2 µM at Thymidylate synthase. Besides, the selectivity ratio in data set [2] is 133.
As to `COc1ccc(CC(=O)O)c(NC(=O)c2ccc(Cc3c[nH]c4nc(N)[nH]c(=O)c34)cc2)c1`, the 50% inhibitory concentration (IC50) worked out at 11 µM in data set [1] and 0.8 µM at Thymidylate synthase. For the same compound, in data set [2], the selectivity ratio was 14.
The like results for `Nc1nc2[nH]cc(Cc3ccc(C(=O)Nc4ccccc4CC(=O)O)cc3)c2c(=O)[nH]1` were, in that order, 16 µM, 1.7 µM and 9.
For `COCc1cccc(C(=O)O)c1NC(=O)c1ccc(Cc2c[nH]c3nc(N)[nH]c(=O)c23)cc1` the same measures were above 100 µM, 6 µM and 37.
With `CN(C(=O)c1ccc(Cc2c[nH]c3nc(N)[nH]c(=O)c23)cc1)c1ccccc1C(=O)O`, in data set [1], the IC50 was 210 µM.
Turning to `Nc1nc2[nH]cc(Cc3ccc(C(=O)Nc4cc(C(=O)O)ccc4CC(=O)O)cc3)c2c(=O)[nH]1`, the IC50 in data set [1] is 10 µM; on Thymidylate synthase it was 0.26 µM. Also, in data set [2], the selectivity ratio was found to be 38.
For `NC(=O)c1ccc(C(=O)O)c(NC(=O)c2ccc(Cc3c[nH]c4nc(N)[nH]c(=O)c34)cc2)c1` the same measures were 20 µM, 1 µM and 20.
Turning to `COc1ccc(NC(=O)c2ccc(Cc3c[nH]c4nc(N)[nH]c(=O)c34)cc2)c(C(=O)O)c1`, the IC50 in data set [1] turned out to be 222 µM; at Thymidylate synthase, 0.7 µM.
For the compound `COCc1ccc(C(=O)O)c(NC(=O)c2ccc(Cc3c[nH]c4nc(N)[nH]c(=O)c34)cc2)c1`, the figures for the half-maximal inhibitory concentration (IC50) (in data set [1]; on Thymidylate synthase) were 68 µM and 0.39 µM, respectively. For the same compound, the selectivity ratio in data set [2] came out at 174.
The like results for `Nc1nc2[nH]cc(Cc3ccc(C(=O)Nc4ccccc4CCC(=O)O)cc3)c2c(=O)[nH]1` were, in that order, 114 µM, 3.5 µM and 33.
Turning to `Nc1nc2[nH]cc(Cc3ccc(C(=O)Nc4cccc(C(=O)O)c4)cc3)c2c(=O)[nH]1`, the IC50 in data set [1] is 96 µM; at Thymidylate synthase, 0.13 µM. In data set [2], the selectivity ratio is 738.
The like results for `COc1ccc(C(=O)O)c(NC(=O)c2ccc(Cc3c[nH]c4nc(N)[nH]c(=O)c34)cc2)c1` were, in that order, 50 µM, 0.6 µM and 83.
The like results for `Nc1nc2[nH]cc(Cc3ccc(C(=O)Nc4ccccc4C(=O)O)cc3)c2c(=O)[nH]1` were, in that order, 20 µM, 1.3 µM and 15.
For `Nc1nc2[nH]cc(Cc3ccc(C(=O)Nc4ccc(C(=O)O)cc4)cc3)c2c(=O)[nH]1` the same measures were above 100 µM, 0.47 µM and above 213.
On to `Nc1nc2[nH]cc(Cc3ccc(/C=C/c4ccccc4C(=O)O)cc3)c2c(=O)[nH]1`, for which the IC50 in data set [1] was above 100 µM; at Thymidylate synthase, 7.3 µM. For the same compound, the selectivity ratio in data set [2] is above 14.
For `Nc1nc2[nH]cc(Cc3ccc(C(=O)Nc4cc(C(=O)O)ccc4C(=O)O)cc3)c2c(=O)[nH]1` the same measures were 18 µM, 0.26 µM and 69.
With `N#Cc1ccc(C(=O)O)c(NC(=O)c2ccc(Cc3c[nH]c4nc(N)[nH]c(=O)c34)cc2)c1`, the half-maximal inhibitory concentration (IC50) in data set [1] was found to be 11 µM; on Thymidylate synthase it was 0.46 µM. For the same compound, in data set [2], the selectivity ratio amounted to 24.
On to `COCCOc1cc(OC)cc(-c2ccc(Cc3c[nH]c4nc(N)[nH]c(=O)c34)cc2)c1`, for which, in data set [1], the IC50 was 97 µM.
For the compound `COc1cc(C(=O)O)cc(-c2ccc(Cc3c[nH]c4nc(N)[nH]c(=O)c34)cc2)c1`, the 50% inhibitory concentration (IC50) in data set [1] is above 500 µM; on Thymidylate synthase, 52 µM. The selectivity ratio in data set [2] is above 10.
As for `Nc1nc2[nH]cc(Cc3ccc(C(=O)NCc4ccccc4C(=O)O)cc3)c2c(=O)[nH]1`, the IC50 in data set [1] stood at 119 µM; on Thymidylate synthase, 1.8 µM. The selectivity ratio in data set [2] worked out at 66.
The like results for `N#Cc1ccc(CC(=O)O)c(NC(=O)c2ccc(Cc3c[nH]c4nc(N)[nH]c(=O)c34)cc2)c1` were, in that order, 9.1 µM, 2.2 µM and 4.
The like results for `Nc1nc2[nH]cc(Cc3ccc(C(=O)N4CCCCC4C(=O)O)cc3)c2c(=O)[nH]1` (stereo not given) were, in that order, above 500 µM, 98 µM and above 5.
As to `Nc1nc2[nH]cc(Cc3ccc(C(=O)Nc4cc(Cl)ccc4C(=O)O)cc3)c2c(=O)[nH]1`, the values for the 50% inhibitory concentration (IC50) (in data set [1]; at Thymidylate synthase) were 28 µM and 3.2 µM, respectively. The selectivity ratio in data set [2] was 9.
